1 compound from ChEMBL document CHEMBL4732112, “Synthesis and in vitro evaluation of novel spiroketopyrazoles as acetyl-CoA carboxylase inhibitors and potential antitumor agents” (Eur J Med Chem, 2021) can be followed below.

In data set [1] the test system is HepG2. The data set is described as follows: Induction of apoptosis in human HepG2 cells assessed as necrotic cells at 1 uM measured after 48 hrs by Annexin V-FITC/propidium iodide staining based flow cytometry (reference value: 0.22%). The data set is classed as functional. Summed up: (§1)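 HepG2 cells incubated with the stated concentrations for 48 h, harvested, and stained with Annexin V-FITC and propidium iodide protected from light. Viable, early apoptotic, late apoptotic and necrotic fractions quantified by flow cytometry. Mean ± SD, n=3.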
On the technique in general: In flow cytometry, cells or beads pass a laser one at a time.

The subject of data set [2] is HepG2. Description: Cell cycle arrest in human HepG2 cells assessed as accumulation at G0/G1 phase at 5 uM measured after 48 hrs by propidium iodide staining based flow cytometry (reference value: 56.24%). Type of data set: functional.
In data set [3] the test system is HepG2. Description: Antiproliferative activity against human HepG2 cells assessed as combination index at 0.7 uM measured after 72 hrs in presence of 1.4 uM doxorubicin by MTT assay. The data set is classed as functional. (In general: Tetrazolium assays rely on reduction of a dye to a coloured formazan, in cell work by metabolically active cells.)
The nature of data set [4]: Cytotoxicity against HUVEC assessed as cell viability at 100 uM after 72 hrs by MTT assay relative to control. Type of data set: cell-based. The note with it: human, HUVEC cells, read-out: Activity. In short, it runs like this: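 HUVEC kept in RPMI 1640 with 10% FBS at 37 °C, 5% CO2. Seeded at 3×10^3 per well and treated at 100 µM for 72 h after 24 h attachment. Viability by MTT with absorbance at 550 nm, as percent of control. Mean ± SD, n=3.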

The test system of data set [5] is HepG2. The data set is described as follows: Induction of apoptosis in human HepG2 cells assessed as early apoptotic cells at 10 uM measured after 48 hrs by Annexin V-FITC/propidium iodide staining based flow cytometry (reference value: 4.03%). The data set is classed as functional. In short, it runs like this: as §1
In data set [6] the test system is HepG2. Description: Antiproliferative activity against human HepG2 cells assessed as combination index at 0.175 uM measured after 72 hrs in presence of 0.35 uM doxorubicin by MTT assay. Type of data set: functional.
In data set [7] the test system is HepG2. Description: Antiproliferative activity against human HepG2 cells assessed as combination index at 0.35 uM measured after 72 hrs in presence of 0.7 uM doxorubicin by MTT assay. Type of data set: functional.
The target of a further data set is Acetyl-CoA carboxylase 1 (Homo sapiens, UniProt Q13085). The data set is described as follows: Inhibition of ACC1 in human HepG2 cells assessed as reduction in intracellular malonyl-CoA level measured after 48 hrs by ELISA. The data set is classed as cell-based. The note with it: dose 1-10 µM. Summed up: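 HepG2 cells plated and exposed to the compound at several concentrations for 48 h. Cells washed with PBS, lysed in 1% Triton X-100 and spun 12000 rpm, 4 °C, 15 min. Malonyl-CoA measured by ELISA kit and triglyceride by GPO-POP kit, each normalised to BCA protein. Reported relative to control, mean ± SD, n=3.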
Background: An ELISA detects its analyte on a solid surface through an enzyme-linked reagent.

For data set [8], the system named is HepG2. The data set is described as follows: Induction of apoptosis in human HepG2 cells assessed as increase in Bax expression measured after 48 hrs by Western blot analysis. The data set is classed as functional, cell-based. The note with it: dose 1-10 µM. In short, it runs like this: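 Western blots for Bcl-2, Bax, cleaved caspase-3 and cleaved PARP in HepG2 cells after 48 h treatment (1, 5, 10 μM for PARP). Lysates cleared, protein quantified by BCA, run on SDS-PAGE to PVDF, blocked in 5% BSA, primary overnight at 4 °C, DyLight 800 secondary. Infrared scanning and densitometry normalized to β-actin. Mean ± SD, n=3.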

As for `CC(C)(C)n1cc2c(n1)C(=O)CC1(CCN(C(=O)c3cc(-c4ccncc4)nc4ccccc34)CC1)O2`, the Activity in the data set with HepG2 [1] was 3.61%; in the data set with HepG2 [2] it was 78.83%; in the data set on HepG2 [5], 41.6%; in the data set on HepG2 [8], “Dose-dependent effect”. Also, the CI amounted to 0.599 in the data set on HepG2 [3], 0.737 with HepG2 [6] and 0.816 with HepG2 [7]. Also, the viability at 72 h, 100 µM in [4] worked out at 95.2%. Also, on Acetyl-CoA carboxylase 1, the inhibition entry was “Dose-dependent effect”.
